Reference: ChEMBL document CHEMBL1125321, “Synthesis and biological activity of 13-epi-avermectins: potent anthelmintic agents with an increased margin of safety” (J Med Chem, 1992)

Experiments:
Artemia salina = experiment: Compound is evaluated in vitro for brine shrimp (Artemia salina) activity.; assay type: functional
[1] = tested on: Oesophagostomum columbianum; experiment: Compound is evaluated in vivo for anthelmintic activity against Oesophagostomum columbianum (Oe. c) parasite in sheep; activity at 0.1 mg/kg; assay type: functional
Summary of the method: (§1)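 Sheep with patent infections randomly assigned; one sheep per compound, two vehicle-only controls. Single oral dose 0.1 mg/kg. Necropsy 7 days post-dose, residual worm burdens counted. Efficacy as % reduction from control, scored 0 = <50%, 1 = 51-75%, 2 = 76-95%, 3 = >95%.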

[2] = tested on: Teladorsagia circumcincta; experiment: Compound is evaluated in vivo for anthelmintic activity against Ostertagia circumcincta (Os. c) parasite in sheep; activity at 0.1 mg/kg; assay type: functional; summary of the method: as §1
Haemonchus contortus = experiment: Compound is evaluated in vivo for anthelmintic activity against Haemonchus contortus (H.c) parasite in sheep; activity at 0.1 mg/kg; assay type: functional; summary of the method: as §1
Cooperia [3] = experiment: Compound is evaluated in vivo for anthelmintic activity against Cooperia species (C. species) parasite in sheep; activity at 0.1 mg/kg; assay type: functional
Summary of the method: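 Sheep with patent nematode infections, randomly assigned to treatment or control; one sheep per compound, two vehicle-only controls. Single oral dose of 0.1 mg/kg. Necropsy 7 days after dosing to count residual worm burdens. Efficacy is % reduction from control, scored 0 = <50%, 1 = 51–75%, 2 = 76–95%, 3 = >95%.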

Trichostrongylus axei = experiment: Compound is evaluated in vivo for anthelmintic activity against Trichostrongylus axei (T.a) parasite in sheep; activity at 0.1 mg/kg; assay type: functional; summary of the method: as §1
[4] = Compound is evaluated for acute toxicity in mice; assay type: organism-based; conditions: mouse, in vivo
Summary of the method: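 Male CD-1 mice, groups of five per dose randomly allocated; several doses given orally in vehicle by calibrated syringe with blunt-tipped needle. Deaths counted 7 days after dosing; estimated LD50 derived by the method of dose-pair responses.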

[5] = tested on: Trichostrongylus colubriformis; experiment: Compound is evaluated in vivo for anthelmintic activity against Trichostrongylus colubriformis (T.c) parasite in sheep; activity at 0.1 mg/kg; assay type: functional; summary of the method: as §1
Cooperia [6] = experiment: Compound is evaluated in vivo for anthelmintic activity against Cooperia species (C. species) parasite in sheep; activity at 0.1 mg/kg; value ranges from 76-95%; assay type: functional; summary of the method: as §1

Question: For CC[C@H](C)[C@H]1O[C@@]2(C[C@@H]3C[C@@H](C/C=C(\C)[C@H](O[C@@H]4C[C@H](OC)C(O[C@H]5C[C@H](OC)[C@@H](O)[C@H](C)O5)[C@H](C)O4)[C@@H](C)/C=C/C=C4\CO[C@@H]5[C@H](O)C(C)=C[C@@H](C(=O)O3)[C@]45O)O2)C[C@H](O)[C@@H]1C (some centres undefined), which IC100 (Artemia salina) is on record?
Answer: 20850 ng/mL

Question: With CC[C@H](C)[C@H]1O[C@]2(C=C[C@@H]1C)C[C@@H]1C[C@@H](C/C=C(\C)[C@H](O[C@@H]3C[C@H](OC)C(O[C@H]4C[C@H](OC)[C@@H](O)[C@H](C)O4)[C@H](C)O3)[C@@H](C)/C=C/C=C3\CO[C@@H]4[C@H](O)C(C)=C[C@@H](C(=O)O1)[C@]34O)O2 (some centres undefined) as the compound, how does the IC100 (Artemia salina) read?
Answer: 10415 ng/mL

Question: With CC[C@H](C)[C@H]1O[C@@]2(C[C@@H]3C[C@@H](C/C=C(\C)[C@H](O[C@H]4C[C@H](OC)C(O[C@H]5C[C@H](OC)[C@@H](O)[C@H](C)O5)[C@H](C)O4)[C@@H](C)/C=C/C=C4\CO[C@@H]5[C@H](O)C(C)=C[C@@H](C(=O)O3)[C@]45O)O2)C[C@H](O)[C@@H]1C (some centres undefined) as the compound, how does the Activity [1] read?
Answer: >95%

Question: What about the Activity [2] of the same compound?
Answer: >95%

Question: What about the Activity (Haemonchus contortus) of the same compound?
Answer: >95%

Question: And the IC100 (Artemia salina)?
Answer: 650 ng/mL

Question: And the Activity (Cooperia [3])?
Answer: >95%

Question: And the Activity (Trichostrongylus axei)?
Answer: >95%

Question: And the LD50 [4]?
Answer: 540 mg/kg

Question: What about the Activity [5] of the same compound?
Answer: >95%

Question: What does the source list for CC[C@H](C)[C@H]1O[C@]2(C=C[C@@H]1C)C[C@@H]1C[C@@H](C/C=C(\C)[C@H](O[C@H]3C[C@H](OC)C(O[C@H]4C[C@H](OC)[C@@H](O)[C@H](C)O4)[C@H](C)O3)[C@@H](C)/C=C/C=C3\CO[C@@H]4[C@H](O)C(C)=C[C@@H](C(=O)O1)[C@]34O)O2 (some centres undefined)?
Answer: Activity [1]: >95%; Activity [2]: >95%; Activity (Haemonchus contortus): >95%; IC100 (Artemia salina): 870 ng/mL; Activity (Cooperia [6]): 76%; Activity (Trichostrongylus axei): >95%; LD50 [4]: 160 mg/kg; Activity [5]: >95%

Question: Which results are given for CC[C@H](C)[C@H]1O[C@]2(C=C[C@@H]1C)C[C@@H]1C[C@@H](C/C=C(\C)[C@@H](O[C@H]3C[C@H](OC)[C@@H](O[C@H]4C[C@H](OC)[C@@H](O)[C@H](C)O4)[C@H](C)O3)[C@@H](C)/C=C/C=C3\CO[C@@H]4[C@H](O)C(C)=C[C@@H](C(=O)O1)[C@]34O)O2 [ABAMECTIN COMPONENT B1A]?
Answer: IC100 (Artemia salina): 356 ng/mL; LD50 [4]: 19 mg/kg

Question: What does the source list for CCC(C)C1O[C@]2(C=C[C@@H]1C)C[C@@H]1CC(C/C=C(\C)[C@@H](OC3C[C@H](OC)[C@@H](OC4C[C@H](OC)[C@@H](O)[C@H](C)O4)[C@H](C)O3)[C@@H](C)/C=C/C=C3\COC4[C@H](O)C(C)=CC(C(=O)O1)[C@]34O)O2 (some centres undefined) [AVERMECTIN B1A]?
Answer: Activity [1]: >95%; Activity [2]: >95%; Activity (Haemonchus contortus): >95%; Activity (Cooperia [3]): >95%; Activity (Trichostrongylus axei): >95%; Activity [5]: >95%

Question: Which Activity [1] does the source give for COC1CC(OC2C(C)OC(O[C@@H]3/C(C)=C/C[C@@H]4C[C@@H](C[C@]5(CC(O)[C@H](C)[C@@H](C(C)C)O5)O4)OC(=O)[C@@H]4C=C(C)[C@@H](O)[C@H]5OC/C(=C\C=C\[C@@H]3C)[C@]54O)CC2OC)OC(C)C1O (some centres undefined) [AVERMECTIN B2] here?
Answer: >95%

Question: And the Activity [2]?
Answer: >95%

Question: And the Activity (Haemonchus contortus)?
Answer: >95%

Question: And the IC100 (Artemia salina)?
Answer: 220 ng/mL

Question: And the Activity (Cooperia [3])?
Answer: >95%

Question: What about the Activity (Trichostrongylus axei) of the same compound?
Answer: >95%

Question: What about the LD50 [4] of the same compound?
Answer: 50 mg/kg

Question: And the Activity [5]?
Answer: >95%
